Series [1] can be described thus: Toxicity in BALB/c mouse xenografted with human MCF7 cells assessed as change in body weight at 12.5 mg/kg, ip administered every 2 days in presence of 12.5 mg/kg JMJD6 inhibitor. The conditions noted are these: in vivo, 48 h. Type of series: organism-based. The essentials:
(§1)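 Female BALB/c nude mice carried MCF7 xenografts (5 × 10^6 cells sc, E2 10–2 M brushed every 2 days) and were randomized at about 50 mm3. Peptide was given at 12.5 mg/kg ip every 2 days, and iJMJD6 (DMSO/PBS 1:20) at 12.5 mg/kg ip every other day, alone or combined. Body and organ weights were recorded.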
Background: In xenograft studies the graft and the host belong to different species.

Series [2] can be described thus: Toxicity in BALB/c mouse xenografted with human MCF7 cells assessed as change in liver morphology at 12.5 mg/kg, ip administered every 2 days in presence of 50 mg/kg JQ1. Type of series: organism-based. As to conditions: in vivo, 48 h.
Series [3] relates to Mus musculus. The series is described as follows: Downregulation of BRD4 mRNA expression in BALB/c mouse tumor xenografted with human MDA-MB-231 cells at 25 mg/kg, ip administered every 2 days by RT-qPCR analysis. The class given is functional, organism-based.
The target in series [4] is T1, von Hippel-Lindau disease tumor suppressor/Bromodomain-containing protein 4 (Homo sapiens) (UniProt O60885+P40337). Nature of the series: PROTAC activity at VHL/His-tagged BDR4 ET domain (471 to 730 residues) (unknown origin) transfected in MCF7 cells assessed as degradation by measuring fold change in remaining BRD4 level at 20 uM incubated for 24 hrs by immunoblotting analysis (reference value: […]). Type of series: cell-based.

Series [5] relates to MDA-MB-231. The series is described as follows: Antiproliferative activity against human MDA-MB-231 cells at 10 uM incubated for 1 week in presence of JMJD6 inhibitor by CellTiter 96 Aqueous One Solution based assay. The class given is functional, cell-based. The conditions noted are these: time 1.0 weeks. The essentials:
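Cells seeded at 2 × 10^3/well and treated with peptide (10 μM) alone or combined with JQ1 (5 μM), iJMJD6 (10 μM) or ICI (2.5 μM), as the line states. Viability read by MTS reagent, 1 h at 37 °C, A490. Three biological repeats.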

The subject of series [6] is MDA-MB-231. Nature of the series: Inhibition of cell migration in human MDA-MB-231 cells at 10 uM incubated for 12 hrs by inverted microscopic assay. The class given is functional, cell-based. The essentials: (§2)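 Cells are seeded at 5 × 10^5/well and scratched at 80–90% confluence. They are kept in serum-free medium with peptide (10 μM); partner agents are JQ1 5 μM, iJMJD6 10 μM, or ICI 2.5 μM. Wound area is imaged by inverted microscope at 0 and 12 or 24 h. Wound closure % = (A0−A1)/A0 × 100. Three biological repeats.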

Series [7] in a line: Toxicity in BALB/c mouse xenografted with human MDA-MB-231 cells assessed as change in lung morphology at 12.5 mg/kg, ip administered every 2 days in presence of 50 mg/kg JQ1. The class given is organism-based. As to conditions: in vivo, 48 h. The method in brief: (§3)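 Female BALB/c nude mice (4–6 weeks) carried sc MDA-MB-231 xenografts (5 × 10^6 cells) and were randomized at about 50 mm3. Peptide (12.5 mg/kg ip in saline) and JQ1 (50 mg/kg ip, DMSO/10% HPBCD 1:10) were given every 2 days, alone or combined. Body weight was recorded, and heart, liver, spleen, lung and kidney morphology and weight were assessed.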

Series [8] can be described thus: Downregulation of c-Myc protein expression in BALB/c mouse tumor xenografted with human MCF7 cells assessed as fold change in remaining c-Myc level at 25 mg/kg, ip administered every 2 days by immunoblotting analysis. The class given is functional. The essentials: (§4)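 Female BALB/c nude mice (4–6 weeks) carry subcutaneous MCF7 or MDA-MB-231 grafts (5 × 10^6 cells). MCF7 mice are brushed with E2 (10–2 M) every 2 days. Dosing starts at ~50 mm3: peptide in normal saline, ip every 2 days. Tumour lysates are immunoblotted with β-actin as loading control; repeated three times.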

The subject of series [9] is MCF7. Nature of the series: Inhibition of colony formation in human MCF7 cells at 10 uM incubated for 2 weeks in presence of fulvestrant by crystal violet staining based assay. The class given is functional, cell-based. The method in brief:
(§5)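 Cells are seeded at 1 × 10^3/well and treated with peptide (10 μM) for 2 weeks, alone or with JQ1 5 μM, iJMJD6 10 μM, ICI 2.5 μM, or tamoxifen 3 μM (tamoxifen-resistant lines). Colonies are stained with crystal violet, dissolved in 10% acetic acid, and read at 590 nm. Three biological repeats.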

Series [10] in a line: Downregulation of c-Myc protein expression in BALB/c mouse tumor xenografted with human MDA-MB-231 cells assessed as fold change in remaining c-Myc level at 25 mg/kg, ip administered every 2 days by immunoblotting analysis. Type of series: functional. The essentials: as §4
Series [11] in a line: Toxicity in BALB/c mouse xenografted with human MCF7 cells assessed as change in spleen at 12.5 mg/kg, ip administered every 2 days in presence of 12.5 mg/kg JMJD6 inhibitor. Type of series: organism-based. As to conditions: in vivo, 48 h. The essentials:
as §1

Series [12] in a line: Downregulation of CCND1 protein expression in BALB/c mouse tumor xenografted with human MDA-MB-231 cells assessed as fold change in remaining CCND1 level at 25 mg/kg, ip administered every 2 days by immunoblotting analysis. The class given is functional. The method in brief: (§6)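 Tumours taken from xenograft mice dosed with peptide at 25 mg/kg ip every 2 days. […] Three repeats.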

For series [13], the target named is T1, von Hippel-Lindau disease tumor suppressor/Bromodomain-containing protein 4 (Homo sapiens). The series is described as follows: PROTAC activity at VHL/His-tagged BDR4 ET domain (471 to 730 residues) (unknown origin) transfected in MCF7 cells assessed as degradation by measuring fold change in remaining BRD4 level at 5 uM incubated for 24 hrs by immunoblotting analysis (reference value: […]). Type of series: cell-based.

Series [14] can be described thus: Toxicity in BALB/c mouse xenografted with human MCF7 cells assessed as change in lung weight at 12.5 mg/kg, ip administered every 2 days in presence of 50 mg/kg JQ1. Type of series: organism-based. As to conditions: in vivo, 48 h.
Series [15] in a line: Toxicity in BALB/c mouse xenografted with human MDA-MB-231 cells assessed as change in kidney weight at 12.5 mg/kg, ip administered every 2 days in presence of 50 mg/kg JQ1. The class given is organism-based. As to conditions: in vivo, 48 h. The essentials:
as §3

In series [16] the test system is T47D. Nature of the series: Inhibition of colony formation in human T47D cells at 10 uM incubated for 2 weeks in presence of JMJD6 inhibitor by crystal violet staining based assay. Type of series: functional, cell-based. The essentials: as §5
Series [17] in a line: Downregulation of N-myc protein expression in BALB/c mouse tumor xenografted with human MCF7 cells assessed as fold change in remaining N-myc level at 25 mg/kg, ip administered every 2 days by immunoblotting analysis. The class given is functional. The essentials: as §6
A short description of series [18]: Toxicity in BALB/c mouse xenografted with human MDA-MB-231 cells assessed as change in lung weight at 12.5 mg/kg, ip administered every 2 days in presence of 50 mg/kg JQ1. As to conditions: in vivo, 48 h. Type of series: organism-based. The essentials: as §3
Series [19] has as its system MDA-MB-231. The series is described as follows: Inhibition of colony formation in human MDA-MB-231 cells at 10 uM incubated for 2 weeks by crystal violet staining based assay. The class given is functional, cell-based. The essentials: as §5
The test system of series [20] is MDA-MB-231. The series is described as follows: Inhibition of cell migration in human MDA-MB-231 cells at 10 uM incubated for 24 hrs in presence of JMJD6 inhibitor by inverted microscopic analysis. The class given is functional, cell-based. The method in brief: as §2
For series [21], the system named is MCF7. Nature of the series: Inhibition of colony formation in human MCF7 cells at 10 uM incubated for 2 weeks by crystal violet staining based assay. The class given is functional, cell-based. The method in brief: as §5

Active and inactive are the calls of the source. The calls are words filed in the database; no cut-off is given here. Square brackets hold non-standard residues; d marks the D form. Peptide text beside a SMILES is read from it. Hyp = O=C(O)[C@@H]1C[C@@H](O)CN1; Ahx = NCCCCCC(=O)O

T1 sequence (P40337 whole entry, looked up, other chains not shown, the tested form may be a part): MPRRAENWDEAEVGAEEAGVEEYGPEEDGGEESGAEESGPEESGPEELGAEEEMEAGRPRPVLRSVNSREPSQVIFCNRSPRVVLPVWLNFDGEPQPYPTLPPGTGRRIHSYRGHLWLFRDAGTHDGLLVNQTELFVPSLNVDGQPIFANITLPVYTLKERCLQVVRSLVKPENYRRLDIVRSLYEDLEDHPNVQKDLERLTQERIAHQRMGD

Take `CC[C@H](C)[C@H](NC(=O)[C@H](Cc1ccc(O)cc1)NC(=O)[C@@H]1C[C@@H](O)CN1C(=O)[C@H](C)NC(=O)[C@@H](NC(=O)CCCCCNC(=O)[C@H](CCC(=O)O)NC(=O)CNC(=O)[C@H](CS)NC(=O)[C@H](CCCCN)NC(=O)[C@H](Cc1ccccc1)NC(=O)[C@H](CCCCN)NC(=O)[C@H](CCC(N)=O)NC(=O)[C@H](CC(N)=O)NC(=O)[C@H](CCCNC(=N)N)NC(=O)[C@H](CCCNC(=N)N)NC(=O)[C@H](CCCNC(=N)N)NC(=O)[C@H](CCCNC(=N)N)NC(=O)[C@H](CCC(N)=O)NC(=O)[C@H](CCCNC(=N)N)NC(=O)[C@H](CCCNC(=N)N)NC(=O)[C@H](CCCCN)NC(=O)[C@H](CCCCN)NC(=O)[C@H](CCCNC(=N)N)NC(=O)CNC(=O)[C@@H](N)Cc1ccc(O)cc1)[C@@H](C)CC)C(=O)O` (H-YGRKKRRQRRRRNQKFKCGE[Ahx]IA[Hyp]YI-OH): the Activity result in series [1], in [2], in [7], in series [11], in [14] and in series [15] was “Non-Toxic” in each case. Also, the Activity result in series [18] is listed as “Non-Toxic”. Further, the result in series [3] was inactive. For the same molecule, the fold change (FC) was found to be 0.6 in series [4]; 0.38 in series [8]; 0.44 in series [10]; 0.08 in series [12]; 0.8 in series [13]; 0.43 in [17]. In series [5], the outcome was Active. Moreover, the inhibition result in [6], in series [9], in [16], in series [19], in series [20] and in series [21] was “Active” each time.
Regarding H-YGRKKRRQRRRRNQKFKCGE-OH, the Activity result in series [1], in series [2], in series [7], in series [11], in series [14] and in series [15] was “Non-Toxic” each time. Moreover, the Activity result in [18] is reported as “Non-Toxic”. In addition, the outcome in series [3] was inactive. The result in [5] was Active. For the same molecule, the inhibition entry in series [6], in series [9], in [16], in [19], in series [20] and in [21] was “Active” each time. Moreover, the “fold change (FC)” value turned out to be 0.27 in series [8], 0.22 in series [10], 0.28 in series [12] and 0.38 in series [17].

The record behind these values is ChEMBL document CHEMBL5543129, “Peptide Inhibitor Targeting the Extraterminal Domain in BRD4 Potently Suppresses Breast Cancer Both In Vitro and In Vivo” (J Med Chem, 2024).
